Values after ≈ are worked out from the molar mass of the structure shown. Active and inactive are the calls of the source. The rule behind the calls is not given here.
Tests used:
[1] = Lipophilicity, log D of the compound at pH 7.4; format: physicochemical; conditions: buffer
Jurkat [2] = experiment: Cell cycle arrest in human Jurkat cells assessed as accumulation at G0/G1 phase at 1 uM after 24 hrs by FITC/propidium iodide staining-based FACS flow cytometric analysis (reference value: 55.5%); format: functional
Summary of the method: (§1)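 HeLa and Jurkat human cells were cultured for 24 h with compound at two concentrations. The control was an equal volume of the DMSO diluent. Cellular DNA and protein content were then measured by flow cytometry, and the percentage of cells in sub-G1, G0/G1, S and G2/M was read out.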

Cytochrome P450 3A4 [3] = target: T1, Cytochrome P450 3A4 (Homo sapiens, UniProt P08684); experiment: Inhibition of CYP3A4 (unknown origin) using vivid red as substrate; format: ADME
Histone deacetylase 8 = target: T2, Histone deacetylase 8 (Homo sapiens, UniProt Q9BY41); experiment: Inhibition of recombinant HDAC8 (unknown origin) expressed in Escherichia coli BL21 using MAL as substrate incubated for 15 mins prior to substrate addition measured after 60 mins by fluorescence plate reader analysis
T2 sequence (Q9BY41 whole entry): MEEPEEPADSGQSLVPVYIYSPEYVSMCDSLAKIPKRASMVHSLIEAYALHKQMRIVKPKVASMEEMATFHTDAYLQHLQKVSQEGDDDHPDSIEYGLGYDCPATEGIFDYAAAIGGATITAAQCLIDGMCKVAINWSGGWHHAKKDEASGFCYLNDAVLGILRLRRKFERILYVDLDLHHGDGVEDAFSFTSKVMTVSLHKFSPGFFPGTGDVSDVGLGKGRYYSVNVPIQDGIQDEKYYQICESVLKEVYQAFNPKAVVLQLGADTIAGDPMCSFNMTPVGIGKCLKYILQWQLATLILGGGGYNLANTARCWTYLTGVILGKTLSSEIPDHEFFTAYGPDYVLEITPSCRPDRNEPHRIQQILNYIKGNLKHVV

[4] = target: Histone deacetylase 3/NCoR1 (Homo sapiens, UniProt O15379); experiment: Inhibition of recombinant HDAC3-NCoR1 (unknown origin) using MAL as substrate incubated for 3 hrs prior to substrate addition measured after 60 mins by fluorescence plate reader analysis; format: protein-complex assay
Jurkat [5] = experiment: Cell cycle arrest in human Jurkat cells assessed as accumulation at sub-G1 phase at 10 uM after 24 hrs by FITC/propidium iodide staining-based FACS flow cytometric analysis (reference value: 2%); format: functional; summary of the method: as §1
DU-145 = experiment: Cytotoxicity against human DU145 cells assessed as growth inhibition by measuring cellular ATP level after 72 hrs by cell-titer glo assay; format: functional, cell-based; conditions: DU-145, 72 h
MCF7 = experiment: Cytotoxicity against human MCF7 cells assessed as growth inhibition by measuring cellular ATP level after 72 hrs by cell-titer glo assay; format: functional, cell-based; conditions: MCF7, 72 h
Jurkat [6] = experiment: Cell cycle arrest in human Jurkat cells assessed as accumulation at G2/M phase at 10 uM after 24 hrs by FITC/propidium iodide staining-based FACS flow cytometric analysis (reference value: 13.2%); format: functional; summary of the method: as §1
[7] = Octanol-water partition coefficient, log p of the compound; format: physicochemical
Cytochrome P450 3A4 [8] = target: T1, Cytochrome P450 3A4; experiment: Inhibition of CYP3A4 (unknown origin) using vivid green as substrate; format: ADME
A549 = experiment: Cytotoxicity against human A549 cells assessed as growth inhibition by measuring cellular ATP level after 72 hrs by cell-titer glo assay; format: functional, cell-based; conditions: A549, 72 h
[9] = target: Histone deacetylase 3/NCoR1 (Homo sapiens) (UniProt O15379+O75376); experiment: Inhibition of recombinant HDAC3-NCoR1 (unknown origin) assessed as slow tight binding at 0.02 to 20 uM; format: protein-complex assay
Cytochrome P450 2C19 = Cytochrome P450 2C19 (Homo sapiens, UniProt P33261); experiment: Inhibition of CYP2C19 (unknown origin); format: ADME
HCT-116 = experiment: Cytotoxicity against human HCT116 cells assessed as growth inhibition by measuring cellular ATP level after 72 hrs by cell-titer glo assay; format: functional, cell-based; conditions: HCT-116, 72 h
Cytochrome P450 2C9 = Cytochrome P450 2C9 (Homo sapiens, UniProt P11712); experiment: Inhibition of CYP2C9 (unknown origin); format: ADME
[10] = Kinetic solubility of the compound; format: physicochemical; conditions: read-out: Kinetic_solubility
Summary of the method: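 Solubility was measured by chemiluminescent nitrogen detection.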

Jurkat [11] = experiment: Induction of apoptosis in human Jurkat cells assessed as PARP cleavage at 1 to 10 uM after 24 hrs by Western blot analysis; format: functional, cell-based
Jurkat [12] = experiment: Cell cycle arrest in human Jurkat cells assessed as accumulation at S phase at 10 uM after 24 hrs by FITC/propidium iodide staining-based FACS flow cytometric analysis (reference value: 15.3%); format: functional; summary of the method: as §1
HeLa [13] = experiment: Induction of apoptosis in human HeLa cells assessed as PARP cleavage at 1 to 10 uM after 24 hrs by Western blot analysis; format: functional, cell-based
HeLa [14] = experiment: Cell cycle arrest in human HeLa cells assessed as accumulation at G2/M phase at 10 uM after 24 hrs by FITC/propidium iodide staining-based FACS flow cytometric analysis; format: functional; summary of the method: as §1
[15] = Permeability of the compound by PAMPA; format: ADME; conditions: read-out: permeability
Histone deacetylase 1 = Histone deacetylase 1 (Homo sapiens, UniProt Q13547); experiment: Inhibition of recombinant C-terminal FLAG-tagged HDAC1 (unknown origin) expressed in Escherichia coli BL21 using MAL as substrate incubated for 1 hr prior to substrate addition measured after 60 mins by fluorescence plate reader analysis
Jurkat [16] = experiment: Cell cycle arrest in human Jurkat cells assessed as accumulation at G0/G1 phase at 10 uM after 24 hrs by FITC/propidium iodide staining-based FACS flow cytometric analysis (reference value: 69.5%); format: functional; summary of the method: as §1
Jurkat [17] = experiment: Cell cycle arrest in human Jurkat cells assessed as accumulation at G2/M phase at 1 uM after 24 hrs by FITC/propidium iodide staining-based FACS flow cytometric analysis (reference value: 14.4%); format: functional; summary of the method: as §1
Jurkat [18] = experiment: Cell cycle arrest in human Jurkat cells assessed as accumulation at S phase at 1 uM after 24 hrs by FITC/propidium iodide staining-based FACS flow cytometric analysis (reference value: 22.3%); format: functional; summary of the method: as §1
Cytochrome P450 2D6 = Cytochrome P450 2D6 (Homo sapiens, UniProt P10635); experiment: Inhibition of CYP2D6 (unknown origin); format: ADME
Sequence of Cytochrome P450 2D6 (P10635 whole entry): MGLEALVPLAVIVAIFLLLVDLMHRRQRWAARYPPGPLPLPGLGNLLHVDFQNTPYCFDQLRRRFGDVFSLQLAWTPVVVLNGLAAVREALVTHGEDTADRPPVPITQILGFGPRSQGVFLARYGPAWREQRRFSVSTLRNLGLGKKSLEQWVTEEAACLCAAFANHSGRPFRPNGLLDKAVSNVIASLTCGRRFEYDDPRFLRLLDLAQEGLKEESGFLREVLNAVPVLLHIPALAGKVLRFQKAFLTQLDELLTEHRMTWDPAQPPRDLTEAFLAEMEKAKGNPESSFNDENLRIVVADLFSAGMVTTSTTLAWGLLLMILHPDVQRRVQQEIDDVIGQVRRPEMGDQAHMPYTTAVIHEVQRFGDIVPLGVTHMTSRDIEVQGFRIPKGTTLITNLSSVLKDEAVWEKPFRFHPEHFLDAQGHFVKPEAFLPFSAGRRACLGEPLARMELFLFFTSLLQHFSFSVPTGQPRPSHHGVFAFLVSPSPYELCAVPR

T1 sequence (P08684 whole entry): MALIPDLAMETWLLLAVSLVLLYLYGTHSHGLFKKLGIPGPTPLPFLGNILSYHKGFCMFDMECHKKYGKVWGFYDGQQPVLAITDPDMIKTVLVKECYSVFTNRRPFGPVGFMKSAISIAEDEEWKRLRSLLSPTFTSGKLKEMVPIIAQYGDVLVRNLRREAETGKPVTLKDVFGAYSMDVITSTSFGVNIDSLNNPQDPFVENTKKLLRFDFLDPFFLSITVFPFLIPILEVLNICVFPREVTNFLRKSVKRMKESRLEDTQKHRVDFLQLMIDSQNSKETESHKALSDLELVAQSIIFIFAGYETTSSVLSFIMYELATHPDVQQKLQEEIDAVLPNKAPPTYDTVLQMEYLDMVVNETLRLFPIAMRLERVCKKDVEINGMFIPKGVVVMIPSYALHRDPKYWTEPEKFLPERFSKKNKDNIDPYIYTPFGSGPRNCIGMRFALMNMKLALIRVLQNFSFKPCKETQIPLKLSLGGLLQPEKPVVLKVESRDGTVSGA
Sequence of Histone deacetylase 3/NCoR1 (O15379 whole entry): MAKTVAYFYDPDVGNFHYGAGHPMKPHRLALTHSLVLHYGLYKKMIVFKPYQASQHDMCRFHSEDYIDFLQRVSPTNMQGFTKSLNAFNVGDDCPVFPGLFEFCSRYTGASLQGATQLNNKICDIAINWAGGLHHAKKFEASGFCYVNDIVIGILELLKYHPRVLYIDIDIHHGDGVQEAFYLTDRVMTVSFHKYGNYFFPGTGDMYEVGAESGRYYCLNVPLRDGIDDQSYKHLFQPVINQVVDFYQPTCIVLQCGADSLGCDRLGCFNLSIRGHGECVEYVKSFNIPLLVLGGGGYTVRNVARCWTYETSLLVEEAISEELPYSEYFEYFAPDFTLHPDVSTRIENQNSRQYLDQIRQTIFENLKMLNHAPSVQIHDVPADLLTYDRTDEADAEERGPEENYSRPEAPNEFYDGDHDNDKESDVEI
Sequence of Histone deacetylase 3/NCoR1 (O75376 whole entry, further chain): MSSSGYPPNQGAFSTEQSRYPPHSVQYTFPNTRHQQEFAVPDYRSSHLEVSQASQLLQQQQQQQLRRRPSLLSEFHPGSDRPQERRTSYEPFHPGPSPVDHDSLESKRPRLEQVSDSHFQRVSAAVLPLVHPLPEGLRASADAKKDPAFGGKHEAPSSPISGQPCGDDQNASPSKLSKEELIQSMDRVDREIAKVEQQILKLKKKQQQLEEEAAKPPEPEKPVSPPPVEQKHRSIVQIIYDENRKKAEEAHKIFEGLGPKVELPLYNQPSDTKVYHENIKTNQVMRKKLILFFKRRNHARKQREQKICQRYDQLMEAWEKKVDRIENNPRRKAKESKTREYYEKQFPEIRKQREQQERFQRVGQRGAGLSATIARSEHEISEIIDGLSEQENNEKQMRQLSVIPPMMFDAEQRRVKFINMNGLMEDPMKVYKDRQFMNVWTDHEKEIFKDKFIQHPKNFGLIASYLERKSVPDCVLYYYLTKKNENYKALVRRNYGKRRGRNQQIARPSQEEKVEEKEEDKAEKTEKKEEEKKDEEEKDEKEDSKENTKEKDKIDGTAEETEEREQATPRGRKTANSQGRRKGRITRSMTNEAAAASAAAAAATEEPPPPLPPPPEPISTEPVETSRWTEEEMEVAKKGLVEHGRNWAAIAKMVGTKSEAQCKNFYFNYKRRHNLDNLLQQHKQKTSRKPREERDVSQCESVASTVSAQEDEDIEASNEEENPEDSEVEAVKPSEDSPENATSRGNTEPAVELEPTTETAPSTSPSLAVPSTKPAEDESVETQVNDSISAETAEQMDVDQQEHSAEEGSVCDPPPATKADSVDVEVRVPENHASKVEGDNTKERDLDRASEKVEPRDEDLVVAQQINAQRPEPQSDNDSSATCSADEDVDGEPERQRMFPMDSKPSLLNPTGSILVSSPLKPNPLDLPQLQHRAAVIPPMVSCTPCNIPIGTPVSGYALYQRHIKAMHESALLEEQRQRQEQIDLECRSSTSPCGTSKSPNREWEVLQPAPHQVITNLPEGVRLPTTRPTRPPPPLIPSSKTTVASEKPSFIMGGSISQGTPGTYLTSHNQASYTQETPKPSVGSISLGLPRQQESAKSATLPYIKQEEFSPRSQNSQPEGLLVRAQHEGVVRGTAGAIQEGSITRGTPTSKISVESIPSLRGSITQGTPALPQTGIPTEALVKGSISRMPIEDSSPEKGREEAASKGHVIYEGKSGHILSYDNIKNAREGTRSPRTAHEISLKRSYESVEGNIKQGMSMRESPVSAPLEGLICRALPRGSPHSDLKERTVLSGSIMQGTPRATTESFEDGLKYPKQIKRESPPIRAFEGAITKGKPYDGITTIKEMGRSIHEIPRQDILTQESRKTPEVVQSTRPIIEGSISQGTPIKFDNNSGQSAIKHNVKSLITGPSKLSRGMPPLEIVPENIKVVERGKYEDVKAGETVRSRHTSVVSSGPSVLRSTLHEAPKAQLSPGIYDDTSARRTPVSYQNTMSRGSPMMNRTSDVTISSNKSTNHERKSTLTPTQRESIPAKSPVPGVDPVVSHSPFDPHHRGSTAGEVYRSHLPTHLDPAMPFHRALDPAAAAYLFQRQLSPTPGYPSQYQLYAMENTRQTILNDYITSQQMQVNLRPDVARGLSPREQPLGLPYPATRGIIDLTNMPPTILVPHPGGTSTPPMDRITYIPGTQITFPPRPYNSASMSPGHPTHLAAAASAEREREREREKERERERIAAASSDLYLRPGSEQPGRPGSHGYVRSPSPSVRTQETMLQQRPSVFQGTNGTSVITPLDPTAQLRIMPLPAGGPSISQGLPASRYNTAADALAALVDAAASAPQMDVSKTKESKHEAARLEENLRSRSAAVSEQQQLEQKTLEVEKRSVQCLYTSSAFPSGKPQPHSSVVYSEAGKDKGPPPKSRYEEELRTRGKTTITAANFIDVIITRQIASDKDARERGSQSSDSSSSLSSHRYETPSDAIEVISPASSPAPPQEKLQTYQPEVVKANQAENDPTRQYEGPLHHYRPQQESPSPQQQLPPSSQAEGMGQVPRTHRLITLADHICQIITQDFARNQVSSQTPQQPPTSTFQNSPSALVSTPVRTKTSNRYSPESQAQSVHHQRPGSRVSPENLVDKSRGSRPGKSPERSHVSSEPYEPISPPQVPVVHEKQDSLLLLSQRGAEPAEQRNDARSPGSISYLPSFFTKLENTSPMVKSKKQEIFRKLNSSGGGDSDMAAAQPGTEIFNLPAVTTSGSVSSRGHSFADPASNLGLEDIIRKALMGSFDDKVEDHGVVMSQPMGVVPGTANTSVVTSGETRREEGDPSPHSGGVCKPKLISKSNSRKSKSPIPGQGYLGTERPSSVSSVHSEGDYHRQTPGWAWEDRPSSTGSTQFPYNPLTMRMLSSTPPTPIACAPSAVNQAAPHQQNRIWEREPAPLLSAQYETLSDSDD
Sequence of Cytochrome P450 2C19 (P33261 whole entry): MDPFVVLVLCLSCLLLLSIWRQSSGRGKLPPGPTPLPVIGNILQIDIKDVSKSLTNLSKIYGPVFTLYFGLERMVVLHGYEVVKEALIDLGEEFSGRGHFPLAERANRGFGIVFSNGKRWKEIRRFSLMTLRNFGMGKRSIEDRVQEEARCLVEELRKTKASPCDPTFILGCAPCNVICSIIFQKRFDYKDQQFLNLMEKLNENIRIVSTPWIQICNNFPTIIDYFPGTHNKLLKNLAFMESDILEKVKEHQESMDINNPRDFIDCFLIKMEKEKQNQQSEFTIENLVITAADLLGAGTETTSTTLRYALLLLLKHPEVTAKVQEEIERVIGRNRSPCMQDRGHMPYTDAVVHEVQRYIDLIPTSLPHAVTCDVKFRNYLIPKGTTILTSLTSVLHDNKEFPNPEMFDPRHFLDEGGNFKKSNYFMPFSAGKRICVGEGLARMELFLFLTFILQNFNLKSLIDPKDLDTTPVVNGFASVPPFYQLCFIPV
Sequence of Cytochrome P450 2C9 (P11712 whole entry): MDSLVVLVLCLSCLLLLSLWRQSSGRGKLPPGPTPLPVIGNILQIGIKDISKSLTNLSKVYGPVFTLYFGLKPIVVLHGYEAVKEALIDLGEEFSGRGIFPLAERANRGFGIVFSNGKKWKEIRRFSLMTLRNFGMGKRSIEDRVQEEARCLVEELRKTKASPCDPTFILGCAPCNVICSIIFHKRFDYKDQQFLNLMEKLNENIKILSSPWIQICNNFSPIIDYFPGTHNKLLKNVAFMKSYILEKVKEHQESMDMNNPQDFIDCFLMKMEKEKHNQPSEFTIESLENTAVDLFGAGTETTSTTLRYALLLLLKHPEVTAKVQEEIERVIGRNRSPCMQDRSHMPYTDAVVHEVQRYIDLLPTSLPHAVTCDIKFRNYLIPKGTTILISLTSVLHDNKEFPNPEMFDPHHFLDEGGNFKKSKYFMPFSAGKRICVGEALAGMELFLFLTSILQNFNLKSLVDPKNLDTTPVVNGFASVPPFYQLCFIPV

## Nc1ccccc1NC(=O)c1ccc(CNC2=N[C@@H](c3ccccc3)CS2)cc1
[1]
  logD: 4.24
Jurkat [2]
  Activity: 48.1%
Cytochrome P450 3A4 [3]
  IC50: 25 µM
Histone deacetylase 8
  IC50: 4.1 µM
[4]
  IC50: 0.012 µM
Jurkat [5]
  Activity: 19.5%
DU-145
  IC50: 6.4 µM
MCF7
  IC50: 5.43 µM
Jurkat [6]
  Activity: 16.9%
[7]
  logP: 4.65
Cytochrome P450 3A4 [8]
  IC50: 16 µM
A549
  IC50: 5.78 µM
[9]
  inhibition: Active
Cytochrome P450 2C19
  IC50: 32 µM
HCT-116
  IC50: 2.17 µM
Cytochrome P450 2C9
  IC50: 16 µM
[10]
  solubility kinetic: 239 µM (≈ 96.2 µg/mL)
Jurkat [11]
  Activity: Active
Jurkat [12]
  Activity: 35.1%
HeLa [13]
  Activity: inactive
HeLa [14]
  Activity: Active
[15]
  Papp: 51 ×10⁻⁶ cm/s
Histone deacetylase 1
  IC50: 0.93 µM
Jurkat [16]
  Activity: 28.5%
Jurkat [17]
  Activity: 9.1%
Jurkat [18]
  Activity: 6.2%
Cytochrome P450 2D6
  IC50: 0.08 µM
